Reference: article PMC12461606 (RSC Chemical Biology, 2025)

Experiments:
[1] = test system: Wild type A. thaliana (WT); assay: Dicamba tolerance trait test, wild type plants; type: in vivo, Arabidopsis thaliana; conditions: sprayed at 500 μM
Summary of the method: (§1)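 Wild-type plants or a homozygous dicamba-tolerant transgenic line (DMOc) were sprayed with test compound or the parent acid at 500 μM.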

[2] = test system: transgenic line of A. thaliana, modified with a synthetic dicamba monooxygenase from Stenotrophomonas maltophilia; assay: Dicamba tolerance trait test, dicamba-tolerant transgenic line; type: in vivo, Arabidopsis thaliana; conditions: sprayed at 500 μM, DMOc line
Summary of the method: as §1

[3] = test system: A. thaliana; assay: Herbicidal activity assay on soil-grown A. thaliana; type: in vivo, Arabidopsis thaliana; conditions: for pre-emergent inhibition: pre-emergence treatment; for pre-emergent inhibition / post-emergent inhibition: assessed on day 16; for post-emergent inhibition: treatments three and six days after germination
Summary of the method: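 Test compounds were applied to A. thaliana across 125 μM–2 mM, either pre-emergence or post-emergence.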

[4] = HPLC determination of dicamba formation in water; type: physicochemical; conditions: for % Dicamba: integration of dicamba as percentage of all peaks at 220 nm

Row | % Dicamba ([4]; 1 day) [%] | % Dicamba ([4]; 7 days) [%] | % Dicamba ([4]; 28 days) [%] | relative stability to hydrolysis among glucose isomers 1–5 ([4]; HPLC) | Molecule | growth effect on wild-type [1] | growth effect on dicamba-tolerant transgenic line [2] | pre-emergent inhibition ([3]; 125 μM) | post-emergent inhibition ([3]; 125 μM) | post-emergent inhibition ([3]; 500 μM) | pre-emergent inhibition ([3]; 1 mM) | relative post-emergent herbicidal efficacy among conjugates ([3]; post-emergence, comparison between carbohydrate conjugates (Fig. 5))
1 | – | – | – | – | COc1c(Cl)ccc(Cl)c1C(=O)O [Dicamba, 3,6-dichloro-2-methoxybenzoic acid] | herbicidal | no growth symptoms | weak | moderate | strong | strong | –
2 | 0.1 | 0.1 | 0.5 | most stable | 6-O-dicamba-D-glucose [Compound 2] | herbicidal | no growth symptoms | – | – | – | – | most active
